Rows were chosen to be rich in hits. Some 1.9% of all compounds tested hit in one or more screens of this group.
UHRF1 MBD2 ctr – blocks human UHRF1 binding to methylated DNA. actives 0.75% (n = 370,000). AID 687016. inhibition, % at 4.4 µM. UHRF1 binding to methylated oligo, TR-FRET; in the data active means inhibition above about 21%;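 further: UHRF1 SRA domain binding a hemimethylated CpG hairpin DNA probe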
LEDGF integ inh – blocks HIV-1 LEDGF/p75-dependent DNA integration. TR-FRET IN-LEDGF/p75 DNA integration, Eu/Cy5. inhibition, % at 3.7 µM. actives 0.64% (n = 370,000). AID 743269;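 active means inhibition above the screen-wide mean plus 3 SD, cut at about 13% in these data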;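 further: signal is the Cy5 over europium emission ratio at 671 and 618 nm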
MBD2 inh – inhibitors of human MBD2 binding to methylated oligonucleotide; actives 0.31% (n = 370,000); Q9UBB5; inhibition, % at 4.4 µM; TR-FRET; in the data active means inhibition above about 13%
Target sequence (Q9UBB5 whole entry, looked up): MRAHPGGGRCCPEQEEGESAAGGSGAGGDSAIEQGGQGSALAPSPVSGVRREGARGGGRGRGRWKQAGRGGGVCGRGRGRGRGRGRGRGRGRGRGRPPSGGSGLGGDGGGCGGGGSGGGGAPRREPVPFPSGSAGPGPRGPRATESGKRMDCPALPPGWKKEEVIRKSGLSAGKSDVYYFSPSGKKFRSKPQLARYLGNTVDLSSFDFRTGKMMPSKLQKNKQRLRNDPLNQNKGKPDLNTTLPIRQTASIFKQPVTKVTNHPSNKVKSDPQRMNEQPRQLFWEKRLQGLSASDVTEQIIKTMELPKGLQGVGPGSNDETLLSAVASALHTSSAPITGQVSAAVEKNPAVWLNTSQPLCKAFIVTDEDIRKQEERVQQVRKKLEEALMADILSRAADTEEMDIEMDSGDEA
TDP2 absorb – blocks human TDP2 phosphodiesterase activity; O95551; actives 0.34% (n = 370,000); inhibition, % at 12.8 µM; recombinant TDP2, T5PNP hydrolysis, p-nitrophenol absorbance 415 nm;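 active means inhibition above the mean of all tested compounds plus 3 SD, set per campaign, cut at about 25% in these data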
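System: recombinant human TDP2 / Amount: 120 nM TDP2 per well / Also added: 5 mM T5PNP chromogenic substrate / Doses: 12.8 µM single point, 1% DMSO / Incubation: 2 h at 37 °C / Detection: p-Nitrophenol epi absorbance / Evaluation: % inhibition relative to enzyme-containing and enzyme-free wells / Repeats: singlicate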
NSD2 inh – inhibitors of human histone methyltransferase NSD2. inhibition, % at 12.5 µM. O96028. actives 0.54% (n = 310,000). NSD2 peptide methylation, AlphaScreen, 120 min. AID 743445; in the data active means inhibition above about 50%
CASP6 VEID inh – inhibitors of human caspase-6. P55212. purified caspase-6, Z-VEID-R110 cleavage fluorescence. inhibition, % at 12.5 µM. actives 0.53% (n = 350,000);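 active means mean inhibition across replicates at least about 35%, with every replicate also reaching that limit, limit read from the data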
Target sequence (P55212 24-179 limits assumed): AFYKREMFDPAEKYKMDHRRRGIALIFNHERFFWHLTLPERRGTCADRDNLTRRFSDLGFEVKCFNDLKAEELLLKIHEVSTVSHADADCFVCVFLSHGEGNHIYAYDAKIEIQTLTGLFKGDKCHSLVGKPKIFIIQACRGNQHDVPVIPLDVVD
Target sequence (P55212 194-293 limits assumed): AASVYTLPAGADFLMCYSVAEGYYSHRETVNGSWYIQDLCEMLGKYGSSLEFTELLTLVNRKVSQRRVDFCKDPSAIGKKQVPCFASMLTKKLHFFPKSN
TDP2 confirm – confirmation of human TDP2 inhibitors; shares compounds with TDP2 absorb; recombinant human TDP2, absorbance read-out; inhibition, % at 12.8 µM; actives 22% (n = 1,100); in the data active means inhibition above about 25%
IN multimer up – activates HIV-1 integrase multimerization in LEDGF counter-screen. shares compounds with LEDGF integ inh. TR-FRET HIV-1 integrase multimerization, biochemical. activation, % at 7.7 µM. actives 17% (n = 2,000); in the data active means activation above about 8.9%
TRFRET interf – optically interferes with TR-FRET readout in LEDGF counter-screen; shares compounds with LEDGF integ inh; TR-FRET optical interference counterscreen, HIV-1 IN multimerization; inhibition, % at 7.7 µM; 2,000 tested, under 10 active;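 active means inhibition above the mean over all tested compounds plus 3 SD, which no compound reached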
LEDGF integ conf – confirmation of HIV-1 LEDGF/p75-dependent integration inhibitors. shares compounds with LEDGF integ inh. TR-FRET LEDGF/p75-dependent HIV-1 integration, biochemical. inhibition, % at 3.7 µM. actives 36% (n = 2,000). AID 1053136; in the data active means inhibition above about 14%
AlphaScreen art – interferes with AlphaScreen signal, flagging NSD2 false positives. shares compounds with NSD2 inh. AID 1053174. actives 9.4% (n = 1,500). AC35, µM (titrated, usually from 10 µM). AlphaScreen artifact counterscreen, preloaded methylated H4 peptide; call rule not given here
Of the large screens only hits and unclear results are named; the others gave an inactive call (follow-up assays come after a bar, where shown).

CO[C@H]1CN(C)C(=O)c2cc(NC(=O)CC(F)(F)F)ccc2OC[C@H](C)N(C(=O)c2ccccc2F)C[C@@H]1C	none (no result: UHRF1 MBD2 ctr, LEDGF integ inh, MBD2 inh, TDP2 absorb, NSD2 inh)
Cc1ccc(C(C[N+](=O)[O-])c2c(C)[nH]n(-c3ccccc3)c2=O)cc1 (configuration not stated)	TDP2 absorb 34, NSD2 inh 103 | TDP2 confirm 32 | AlphaScreen art inactive
Oc1ccccc1CNc1cccc2cccnc12	LEDGF integ inh 31, TDP2 absorb 35, NSD2 inh 53 | TDP2 confirm inactive | IN multimer up inactive | TRFRET interf inactive | LEDGF integ conf inactive | AlphaScreen art inactive
COc1cc(F)c(C2=CC(=O)C[C@H](c3ccc4c(c3)OCO4)C2)cc1F	none (no result: NSD2 inh)
N#CC1C(=O)Nc2cccnc21 (configuration not stated)	LEDGF integ inh 27, TDP2 absorb 66, NSD2 inh 121, CASP6 VEID inh 59 | TDP2 confirm inactive | IN multimer up inactive | TRFRET interf inactive | LEDGF integ conf inactive | AlphaScreen art inactive
Cc1ccc(C)c(-n2c3nc(=O)[nH]c(=O)c-3cc3cc([N+](=O)[O-])ccc32)c1	LEDGF integ inh 21, TDP2 absorb 52, NSD2 inh 60, CASP6 VEID inh 50 | TDP2 confirm 40 | IN multimer up inactive | TRFRET interf inactive | LEDGF integ conf 21 | AlphaScreen art inactive
Cc1ccc(S(=O)(=O)N[C@@H]2C=C[C@@H](CC(=O)NCCCN(C)C)O[C@H]2CO)cc1	none (no result: UHRF1 MBD2 ctr, LEDGF integ inh, MBD2 inh, TDP2 absorb, NSD2 inh)
Nn1cnnc1N/N=C/c1ccc(Cl)c([N+](=O)[O-])c1	LEDGF integ inh 44, TDP2 absorb 75, NSD2 inh 116 | TDP2 confirm 37 | IN multimer up inactive | TRFRET interf inactive | LEDGF integ conf inactive | AlphaScreen art inactive
CC(=O)N(C)C[C@H]1Oc2cc(-c3cccc(F)c3)ccc2S(=O)(=O)N([C@@H](C)CO)C[C@H]1C	none (no result: UHRF1 MBD2 ctr, LEDGF integ inh, MBD2 inh, TDP2 absorb, NSD2 inh)
O=C(C1CCCC1)N1CC2(C1)[C@H](c1ccccc1)[C@H](CO)N2Cc1nccs1	none (no result: UHRF1 MBD2 ctr, LEDGF integ inh, MBD2 inh, TDP2 absorb, NSD2 inh)
COC(=O)c1c(NC(=O)COC(=O)[C@@H](NS(=O)(=O)c2cccc(Cl)c2)C(C)C)sc2c1CCC2	none
COc1cc(N)c2ncccc2c1Br	LEDGF integ inh 29, TDP2 absorb 76, NSD2 inh 152, CASP6 VEID inh 93 | TDP2 confirm 51 | IN multimer up inactive | TRFRET interf inactive | LEDGF integ conf inactive | AlphaScreen art inactive
N#Cc1cc2ccc(N3CCOCC3)cc2cc1C#N	LEDGF integ inh 31, TDP2 absorb 69, NSD2 inh 120, CASP6 VEID inh 64 | TDP2 confirm inactive | IN multimer up inactive | TRFRET interf inactive | LEDGF integ conf inactive | AlphaScreen art inactive
C[C@H]1CN([C@@H](C)CO)C(=O)c2cccc(NC(=O)Nc3cccc4ccccc34)c2O[C@H]1CN(C)CC1CCCCC1	none (no result: UHRF1 MBD2 ctr, LEDGF integ inh, MBD2 inh, TDP2 absorb, NSD2 inh)
COc1ccc(NC(=O)Nc2ccc3c(c2)C(=O)N([C@@H](C)CO)C[C@@H](C)[C@H](CN(C)C(=O)c2ccccc2)OCCCC[C@@H](C)O3)cc1	none (no result: UHRF1 MBD2 ctr, LEDGF integ inh, MBD2 inh, TDP2 absorb, NSD2 inh)
CC(C)CNC(=O)C1(C)CCCCCN1C(=O)c1cc2ccccc2s1 (configuration not stated)	none
Cc1[nH]n(-c2ccccc2)c(=O)c1C(C[N+](=O)[O-])c1ccc(F)cc1 (configuration not stated)	TDP2 absorb 38, NSD2 inh 65 (no result: CASP6 VEID inh) | TDP2 confirm inactive | AlphaScreen art inactive
CCCCCn1c(C)c2c(OCC)cccc(=O)c2c1C	none
S=C(Nc1ccc2nsnc2c1)N1CCCCC1	LEDGF integ inh 17, TDP2 absorb 76, NSD2 inh 61, CASP6 VEID inh 47 | TDP2 confirm 54 | IN multimer up inactive | TRFRET interf inactive | LEDGF integ conf inactive | AlphaScreen art inactive
Cc1cccc(-n2c3nc(=O)[nH]c(=O)c-3cc3cc([N+](=O)[O-])ccc32)c1	TDP2 absorb 54, NSD2 inh 58 | TDP2 confirm 47 | AlphaScreen art inactive
O=C(O)CC(c1ccccc1)n1cccc1 (configuration not stated)	none (no result: NSD2 inh, CASP6 VEID inh)
Cc1nc(COC(=O)c2cc(O)c3ccccc3c2O)cs1	TDP2 absorb 26, NSD2 inh 78 | TDP2 confirm inactive | AlphaScreen art inactive
CCCN(C)C[C@H]1OCCCC[C@@H](C)Oc2ccc(NC(=O)Nc3ccc4c(c3)OCO4)cc2C(=O)N([C@H](C)CO)C[C@@H]1C	none (no result: UHRF1 MBD2 ctr, LEDGF integ inh, MBD2 inh, TDP2 absorb, NSD2 inh)
CN(C)c1cc(Cl)c2nonc2c1N	LEDGF integ inh 26, TDP2 absorb 66, NSD2 inh 104, CASP6 VEID inh 99 | TDP2 confirm 54 | IN multimer up inactive | TRFRET interf inactive | LEDGF integ conf inactive | AlphaScreen art inactive
N#Cc1c(NC(=O)c2ccc(Br)o2)n(-c2ccccc2)c2nc3ccccc3nc12	TDP2 absorb 28, NSD2 inh 177, CASP6 VEID inh 46 | TDP2 confirm 60 | AlphaScreen art inactive
O=C1C=C(O)c2[nH]c(=O)ccc2C1=O	LEDGF integ inh 26, TDP2 absorb 41, NSD2 inh 94, CASP6 VEID inh 84 | TDP2 confirm 42 | IN multimer up 30 | TRFRET interf inactive | LEDGF integ conf 51 | AlphaScreen art inactive
COC(=O)C1=C(O)/C(=C\c2ccc(CNC(=O)C(=O)Nc3ccc(C)cc3)o2)N=C1C	none (no result: CASP6 VEID inh)
Cc1ccc(S(=O)(=O)Nc2ccc(Br)cc2C(NCC(=O)O)c2ccccc2)cc1 (configuration not stated)	none (no result: CASP6 VEID inh)
COc1ccc2noc3c2c1C(=O)c1ccccc1-3	TDP2 absorb 38, NSD2 inh 108, CASP6 VEID inh 46 | TDP2 confirm 30 | AlphaScreen art inactive
CC(C)NC(=O)N(C)C[C@H]1Oc2c(NS(=O)(=O)c3cn(C)cn3)cccc2C(=O)N([C@H](C)CO)C[C@H]1C	none (no result: UHRF1 MBD2 ctr, LEDGF integ inh, MBD2 inh, TDP2 absorb, NSD2 inh)
O=C(O)CSc1cc(NS(=O)(=O)c2ccc(Br)cc2)c2ccccc2c1O	LEDGF integ inh 25, TDP2 absorb 70, NSD2 inh 107, CASP6 VEID inh 95 | TDP2 confirm 56 | IN multimer up inactive | TRFRET interf inactive | LEDGF integ conf 51 | AlphaScreen art inactive
O=C(O)c1ccc2c(c1)C1C=CCC1C(c1cc3c(cc1Br)OCO3)N2 (configuration not stated)	none

High-throughput results from PubChem.
